What was measured:
[1] = Cytotoxicity against virus infected HEL cells assessed as alteration in cell morphology by microscopic method; format: cell-based; settings: human
How it was run: (§1)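 In the HEL cultures used for the antiviral assays, cell morphology was examined microscopically across varying compound concentrations. MCC is the minimum concentration causing a microscopically detectable alteration of cell morphology.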

Human alphaherpesvirus 3 [2] = test: Antiviral activity against thymidine kinase expressing Varicella-Zoster virus OKA infected in HEL cells assessed as reduction in virus plaque formation; format: functional, cell-based, strain Oka vaccine
How it was run: (§2)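 Confluent HEL fibroblast cultures were infected with VZV at an input of 100 PFU and incubated with varying compound concentrations. Plaques were counted once plaque formation was complete in untreated infected controls.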

HEL [3] = test: Cytotoxicity against HEL cells infected with Varicella-Zoster virus assessed as growth inhibition; format: cell-based; settings: human, hel
Cytomegalovirus [4] = test: Antiviral activity against Cytomegalovirus Davis infected in HEL cells assessed as reduction in virus plaque formation; format: functional, cell-based
How it was run: (§3)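 Confluent HEL fibroblast cultures infected with 100 PFU of HCMV and kept with varying compound concentrations. Plaques scored once plaque formation was complete in untreated infected controls.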

[5] = Cytotoxicity against HEL cells infected with Varicella-Zoster virus assessed as alteration in cell morphology by microscopic method; format: cell-based; settings: human, HEL cells infected with Varicella-Zoster virus; how it was run: as §1
HMEC-1 = test: Anti-proliferative activity against HMEC1 cells by coulter counter method; format: ADME, cell-based, Homo sapiens; settings: Homo sapiens, HMEC-1
How it was run: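 HMEC-1 cells at 300,000–500,000 cells/mL, mixed 1:1 by volume with serial dilutions of test compound, incubated at 37 °C. Cell number counted by Coulter counter.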

Human alphaherpesvirus 3 [6] = test: Antiviral activity against thymidine kinase deficient Varicella-Zoster virus 07-1 infected in HEL cells assessed as reduction in virus plaque formation; format: functional, cell-based; how it was run: as §2
Cytomegalovirus [7] = test: Antiviral activity against Cytomegalovirus AD169 infected in HEL cells assessed as reduction in virus plaque formation; format: functional, cell-based; how it was run: as §3
[8] = Cytotoxicity against HEL cells infected with Cytomegalovirus assessed as alteration in cell morphology by microscopic method; format: cell-based; settings: human, HEL cells infected with Cytomegalovirus; how it was run: as §1
L1210 = test: Anti-proliferative activity against mouse L1210 cells measured after 48 hrs by coulter counter method; format: ADME, cell-based
How it was run: (§4)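 Cells at 300,000–500,000 cells/mL, combined 1:1 by volume with compound dilutions, incubated at 37 °C: L1210 for two days, CEM for three days, HeLa for four days. Cells counted by Coulter counter.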

HeLa = test: Anti-proliferative activity against human HeLa cells measured after 4 days by coulter counter method; format: ADME, cell-based; how it was run: as §4
HEL [9] = test: Cytotoxicity against HEL cells infected with Cytomegalovirus assessed as growth inhibition; format: cell-based; settings: human
CCRF-CEM = test: Anti-proliferative activity against human CEM cells measured after 72 hrs by coulter counter method; format: ADME, cell-based; how it was run: as §4
[10] = Human alphaherpesvirus 3, strain Oka vaccine, HEL
[11] = Human betaherpesvirus 5, Davis, HEL
[12] = Human alphaherpesvirus 3, 07-1, HEL
[13] = Human betaherpesvirus 5, AD169, HEL

SMILES	MCC [1] [µM]	EC50 (Human alphaherpesvirus 3 [2]; [10]) [µM]	CC50 (HEL [3]) [µM]	EC50 (Cytomegalovirus [4]; [11]) [µM]	MCC [5] [µM]	IC50 (HMEC-1) [µM]	EC50 (Human alphaherpesvirus 3 [6]; [12]) [µM]	EC50 (Cytomegalovirus [7]; [13]) [µM]	MCC [8] [µM]	IC50 (L1210; Mus musculus, L1210, 48 h) [µM]	EC50 (Human alphaherpesvirus 3 [2]) [µM]	EC50 (Cytomegalovirus [4]) [µM]	IC50 (HeLa; hela) [µM]	EC50 (Human alphaherpesvirus 3 [6]) [µM]	EC50 (Cytomegalovirus [7]) [µM]	CC50 (HEL [9]) [µM]	IC50 (CCRF-CEM; ccrf-cem) [µM]	IC50 (L1210; l1210) [µM]	IC50 (HeLa; Homo sapiens, HeLa, 96 h) [µM]	IC50 (CCRF-CEM; Homo sapiens, CCRF-CEM, 72 h) [µM]
NC(=O)c1ncn([C@@H]2O[C@H](CO)[C@@H](O)[C@H]2O)n1 [RIBAVIRIN]	≥ 250	–	–	–	–	–	–	–	–	–	–	–	–	–	–	–	–	–	–	–
CCOP(=O)(OCC)[C@H]1C[C@@H](Cn2c(=O)n(C(=O)c3ccccc3)c(=O)c3ccccc32)ON1Cc1ccccc1 (relative stereo)	–	8.5	16.3	> 20	100	> 250	10.8	> 20	100	155	–	–	–	–	–	–	–	–	–	–
CCOP(=O)(OCC)C1CC(Cn2c(=O)n(Cc3ccccc3)c(=O)c3ccccc32)ON1Cc1ccccc1 (mixture of isomers; trans)	–	–	–	–	–	–	–	–	–	–	> 20	13.1	73	> 20	≥ 14.5	41.7	15	17	–	–
CCOP(=O)(OCC)C1CC(Cn2c(=O)n(Cc3ccc(F)cc3)c(=O)c3ccccc32)ON1C (mixture of isomers)	–	35.5	–	> 20	100	≥ 250	25.2	> 20	100	≥ 250	–	–	–	–	–	–	–	–	158	173
CCOP(=O)(OCC)[C@H]1C[C@@H](Cn2c(=O)n(Cc3ccccc3F)c(=O)c3ccccc32)ON1C (relative stereo)	–	58.5	–	100	> 100	≥ 250	> 100	> 100	100	203	–	–	–	–	–	–	–	–	128	181
CCOP(=O)(OCC)C1CC(Cn2c(=O)n(C(=O)c3ccc(F)cc3)c(=O)c3ccccc32)ON1Cc1ccccc1 (mixture of isomers)	–	7.4	12.3	> 20	100	–	7.6	> 20	20	105	–	–	–	–	–	–	–	–	> 250	132
CCOP(=O)(OCC)C1CC(Cn2c(=O)n(C(=O)c3cccc(F)c3)c(=O)c3ccccc32)ON1C (mixture of isomers)	–	7.8	30	> 100	> 100	–	21.4	> 100	100	> 250	–	–	–	–	–	–	–	–	> 250	–
CCOP(=O)(OCC)C1CC(Cn2c(=O)n(C(=O)c3cccc(F)c3)c(=O)c3ccccc32)ON1Cc1ccccc1 (mixture of isomers)	–	6	19.3	> 20	100	> 250	8.5	> 20	100	185	–	–	–	–	–	–	–	–	–	166
CCOP(=O)(OCC)[C@@H]1C[C@@H](Cn2c(=O)n(Cc3ccc(F)cc3)c(=O)c3ccccc32)ON1C (relative stereo)	–	66.9	–	100	10	158	> 20	> 100	100	126	–	–	–	–	–	–	–	–	82	93
CCOP(=O)(OCC)[C@@H]1C[C@@H](Cn2c(=O)n(C(=O)c3ccc(F)cc3)c(=O)c3ccccc32)ON1Cc1ccccc1 (relative stereo)	–	7.5	12.7	> 20	100	≥ 250	8.3	> 20	20	123	–	–	–	–	–	–	–	–	–	170
CCOP(=O)(OCC)C1CC(Cn2c(=O)n(Cc3cccc(F)c3)c(=O)c3ccccc32)ON1C (mixture of isomers)	–	7	36.8	44.7	≥ 100	149	27.1	> 20	100	118	–	–	–	–	–	–	–	–	86	77
O=c1[nH]cc(F)c(=O)[nH]1 [FLUOROURACIL]	–	–	–	–	–	–	–	–	–	0.33	–	–	–	–	–	–	–	–	–	–
CCOP(=O)(OCC)[C@@H]1C[C@@H](Cn2c(=O)n(C(=O)c3cccc(F)c3)c(=O)c3ccccc32)ON1Cc1ccccc1 (relative stereo)	–	8.7	9.8	> 20	100	> 250	8.5	> 20	20	170	–	–	–	–	–	–	–	–	> 250	224
CCOP(=O)(OCC)[C@H]1C[C@@H](Cn2c(=O)n(C(=O)c3ccc(F)cc3)c(=O)c3ccccc32)ON1C (relative stereo)	–	26.2	–	> 20	> 100	> 250	24.5	> 20	100	–	–	–	–	–	–	–	–	–	> 250	> 250
CCOP(=O)(OCC)[C@@H]1C[C@@H](Cn2c(=O)n(C(=O)c3ccccc3F)c(=O)c3ccccc32)ON1C (relative stereo)	–	36.6	–	66.9	> 100	–	34.2	> 20	100	–	–	–	–	–	–	–	–	–	–	> 250
Nc1nc2c(ncn2COCCO)c(=O)[nH]1 [ACYCLOVIR]	> 250	–	–	–	> 440	–	–	–	–	–	–	–	–	–	–	–	–	–	–	–
CCOP(=O)(OCC)[C@@H]1C[C@@H](Cn2c(=O)n(C(=O)c3ccccc3)c(=O)c3ccccc32)ON1Cc1ccccc1 (relative stereo)	–	8.5	28.9	> 20	100	–	> 20	> 20	100	154	–	–	–	–	–	–	–	–	> 250	≥ 250
CCOP(=O)(OCC)[C@@H]1C[C@@H](Cn2c(=O)n(Cc3cccc(F)c3)c(=O)c3ccccc32)ON1C (relative stereo)	–	55.7	–	63.1	> 100	152	> 100	76.5	> 100	132	–	–	–	–	–	–	–	–	88	100
CCOP(=O)(OCC)C1CC(Cn2c(=O)n(C(=O)c3ccccc3F)c(=O)c3ccccc32)ON1Cc1ccccc1 (mixture of isomers)	–	16.7	21.4	> 20	100	> 250	20	> 20	100	155	–	–	–	–	–	–	–	–	≥ 250	158
CCOP(=O)(OCC)C1CC(Cn2c(=O)n(C(=O)c3ccccc3F)c(=O)c3ccccc32)ON1C (mixture of isomers)	–	29	–	63.1	> 100	> 250	25.6	> 100	100	> 250	–	–	–	–	–	–	–	–	> 250	–
CCOP(=O)(OCC)[C@@H]1C[C@@H](Cn2c(=O)n(Cc3ccccc3F)c(=O)c3ccccc32)ON1Cc1ccccc1 (relative stereo)	–	4	–	> 4	20	145	> 20	> 20	20	68	–	–	–	–	–	–	–	–	79	98
CCOP(=O)(OCC)C1CC(Cn2c(=O)n(Cc3ccccc3)c(=O)c3ccccc32)ON1C (mixture of isomers)	–	> 100	–	> 100	> 100	222	> 100	> 100	100	146	–	–	–	–	–	–	–	–	95	104
CCOP(=O)(OCC)[C@@H]1C[C@@H](Cn2c(=O)n(Cc3ccccc3F)c(=O)c3ccccc32)ON1C (relative stereo)	–	> 20	–	100	100	189	> 20	> 100	20	196	–	–	–	–	–	–	–	–	74	99
CCOP(=O)(OCC)[C@@H]1C[C@@H](Cn2c(=O)n(Cc3ccccc3)c(=O)c3ccccc32)ON1C (relative stereo)	–	> 20	–	> 100	100	235	> 20	> 100	100	141	–	–	–	–	–	–	–	–	119	124
CCOP(=O)(OCC)[C@@H]1C[C@@H](Cn2c(=O)n(C(=O)c3cccc(F)c3)c(=O)c3ccccc32)ON1C (relative stereo)	–	16.7	16.5	> 20	> 100	> 250	15	> 20	100	228	–	–	–	–	–	–	–	–	–	> 250
